Results as given in ChEMBL document CHEMBL1144020, “Development of prodrug 4-chloro-3-(5-methyl-3-{[4-(2-pyrrolidin-1-ylethoxy)phenyl]amino}-1,2,4-benzotriazin-7-yl)phenyl benzoate (TG100801): a topically administered therapeutic candidate in clinical trials for the treatment of age-related macular degeneration” (J Med Chem, 2008).
Each block holds one compound with its values, some of them ahead of it.

Legend:
[1] = Stability at 120 degC after 1 hr; assay type: physicochemical; conditions: read-out: Stability
Outline: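 Prodrugs at 0.5% in 0.5% HPMC/5% dextrose, pH 6.7, in closed vials, autoclaved at 120 °C for 1 h. After cooling, percent remaining was assessed by reverse-phase HPLC with diode-array and ELSD detection.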

[2] = Stability in Dutch-belted rabbit eye assessed as hydrolysis rate; assay type: ADME, tissue-based, Oryctolagus cuniculus
Outline: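 Two Dutch-Belted rabbit eyeballs were homogenized in 1× RIPA buffer. Prodrug (from 1 mg/mL DMSO stock) was added to a final 5 µg/mL and kept at 37 °C, sampled at 0, 0.25, 1, 2 and 6 h. Controls were prodrug in RIPA buffer for 120 min at 37 °C. Supernatants were analyzed by LC/MS/MS for prodrug and released parent phenol.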

[3] = target: Proto-oncogene tyrosine-protein kinase Src (Homo sapiens, UniProt P12931); experiment: Inhibition of Src
[4] = target: Vascular endothelial growth factor receptor 2 (Homo sapiens, UniProt P35968); experiment: Inhibition of VEGFR2
[5] = target: Tyrosine-protein kinase Yes (Homo sapiens, UniProt P07947); experiment: Inhibition of YES
[6] = Tmax in C57BL/6 mouse retina at 172 nM instilled per eye; assay type: ADME, organism-based; conditions: topical or ocular, 172 nM per eye
Outline: (§1)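 Male C57BL/6 mice got one 10 µL eye drop of prodrug (100 µg, 172 nmol per eye). Composite sampling at 0.5, 1, 3, 7 and 24 h post-instillation. Cornea, retina and pooled sclera/choroid were collected, with plasma at euthanasia. Tissues were homogenized in RIPA and extracted with acetonitrile. Prodrug and parent were measured by LC/MS/MS against matrix standards; AUC by linear trapezoidal rule on means.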

[7] = Cmax in C57BL/6 mouse retina at 172 nM instilled per eye; assay type: ADME, organism-based; design: dose 172 nM, route ophthalmic; conditions: topical or ocular, 172 nM per eye; outline: as §1
[8] = AUC (0 to 24 hrs) in C57BL/6 mouse retina at 172 nM instilled per eye; assay type: ADME, organism-based; design: dose 172 nM, time < 24 hr, route ophthalmic; conditions: topical or ocular, 172 nM per eye; outline: as §1
[9] = Tmax in C57BL/6 mouse choroid/sclera at 172 nM instilled per eye; assay type: ADME, organism-based; conditions: topical or ocular, 172 nM per eye; outline: as §1
[10] = Cmax in C57BL/6 mouse choroid/sclera at 172 nM instilled per eye; assay type: ADME, organism-based; design: dose 172 nM, route ophthalmic; conditions: topical or ocular, 172 nM per eye; outline: as §1
[11] = species on record: Mus musculus; experiment: Tmax in C57BL/6 mouse choroid/sclera assessed as 4-chloro-3-{5-methyl-3-[4-(2-pyrrolidin-1-yl-ethoxy)phenylamino]benzo[1,2,4]triazin-7-yl}phenol at 172 nM instilled per eye; assay type: ADME, organism-based; conditions: in vivo, topical_or_ocular, 0.172 µM; outline: as §1
[12] = species on record: Mus musculus; experiment: Cmax in C57BL/6 mouse choroid/sclera assessed as 4-chloro-3-{5-methyl-3-[4-(2-pyrrolidin-1-yl-ethoxy)phenylamino]benzo[1,2,4]triazin-7-yl}phenol at 172 nM instilled per eye; assay type: ADME, organism-based; design: dose 172 nM, route ophthalmic; conditions: in vivo, topical_or_ocular, 0.172 µM; outline: as §1
[13] = species on record: Mus musculus; experiment: AUC (0 to 24 hrs) in C57BL/6 mouse choroid/sclera assessed as 4-chloro-3-{5-methyl-3-[4-(2-pyrrolidin-1-yl-ethoxy)phenylamino]benzo[1,2,4]triazin-7-yl}phenol at 172 nM instilled per eye; assay type: ADME, organism-based; design: dose 172 nM, time < 24 hr, route ophthalmic; conditions: in vivo, topical_or_ocular, 0.172 µM; outline: as §1
[14] = species on record: Mus musculus; experiment: Tmax in C57BL/6 mouse cornea assessed as 4-chloro-3-{5-methyl-3-[4-(2-pyrrolidin-1-yl-ethoxy)phenylamino]benzo[1,2,4]triazin-7-yl}phenol at 172 nM instilled per eye; assay type: ADME, organism-based; conditions: in vivo, topical_or_ocular, 0.172 µM; outline: as §1
[15] = species on record: Mus musculus; experiment: Cmax in C57BL/6 mouse cornea assessed as 4-chloro-3-{5-methyl-3-[4-(2-pyrrolidin-1-yl-ethoxy)phenylamino]benzo[1,2,4]triazin-7-yl}phenol at 172 nM instilled per eye; assay type: ADME, organism-based; design: dose 172 nM, route ophthalmic; conditions: in vivo, topical_or_ocular, 0.172 µM; outline: as §1
[16] = AUC (0 to 24 hrs) in C57BL/6 mouse choroid/sclera at 172 nM instilled per eye; assay type: ADME, organism-based; design: dose 172 nM, time < 24 hr, route ophthalmic; conditions: topical or ocular, 172 nM per eye; outline: as §1
[17] = Tmax in C57BL/6 mouse cornea at 172 nM instilled per eye; assay type: ADME, organism-based; conditions: topical or ocular, 172 nM per eye; outline: as §1
[18] = Cmax in C57BL/6 mouse cornea at 172 nM instilled per eye; assay type: ADME, organism-based; design: dose 172 nM, route ophthalmic; conditions: topical or ocular, 172 nM per eye; outline: as §1
[19] = AUC (0 to 24 hrs) in C57BL/6 mouse cornea at 172 nM instilled per eye; assay type: ADME, organism-based; design: time < 24 hr, dose 172 nM, route ophthalmic; conditions: topical or ocular, 172 nM per eye; outline: as §1
[20] = Plasma concentration in C57BL/6 mouse after 24 hrs; assay type: ADME, organism-based
[21] = species on record: Mus musculus; experiment: Tmax in C57BL/6 mouse retina assessed as 4-chloro-3-{5-methyl-3-[4-(2-pyrrolidin-1-yl-ethoxy)phenylamino]benzo[1,2,4]triazin-7-yl}phenol at 172 nM instilled per eye; assay type: ADME, organism-based; conditions: in vivo, topical_or_ocular, 0.172 µM; outline: as §1
[22] = species on record: Mus musculus; experiment: Cmax in C57BL/6 mouse retina assessed as 4-chloro-3-{5-methyl-3-[4-(2-pyrrolidin-1-yl-ethoxy)phenylamino]benzo[1,2,4]triazin-7-yl}phenol at 172 nM instilled per eye; assay type: ADME, organism-based; design: dose 172 nM, route ophthalmic; conditions: in vivo, topical_or_ocular, 0.172 µM; outline: as §1
[23] = species on record: Mus musculus; experiment: AUC (0 to 24 hrs) in C57BL/6 mouse retina assessed as 4-chloro-3-{5-methyl-3-[4-(2-pyrrolidin-1-yl-ethoxy)phenylamino]benzo[1,2,4]triazin-7-yl}phenol at 172 nM instilled per eye; assay type: ADME, organism-based; design: time < 24 hr, dose 172 nM, route ophthalmic; conditions: in vivo, topical_or_ocular, 0.172 µM; outline: as §1
[24] = species on record: Mus musculus; experiment: AUC (0 to 24 hrs) in C57BL/6 mouse cornea assessed as 4-chloro-3-{5-methyl-3-[4-(2-pyrrolidin-1-yl-ethoxy)phenylamino]benzo[1,2,4]triazin-7-yl}phenol at 172 nM instilled per eye; assay type: ADME, organism-based; design: time < 24 hr, dose 172 nM, route ophthalmic; conditions: in vivo, topical_or_ocular, 0.172 µM; outline: as §1
[25] = species on record: Mus musculus; experiment: Tmax in C57BL/6 mouse plasma assessed as 4-chloro-3-{5-methyl-3-[4-(2-pyrrolidin-1-yl-ethoxy)phenylamino]benzo[1,2,4]triazin-7-yl}phenol at 172 nM instilled per eye; assay type: ADME, organism-based; conditions: in vivo, topical_or_ocular, 0.172 µM; outline: as §1
[26] = species on record: Mus musculus; experiment: Cmax in C57BL/6 mouse plasma assessed as 4-chloro-3-{5-methyl-3-[4-(2-pyrrolidin-1-yl-ethoxy)phenylamino]benzo[1,2,4]triazin-7-yl}phenol at 172 nM instilled per eye; assay type: ADME, organism-based; design: dose 172 nM, route ophthalmic; conditions: in vivo, topical_or_ocular, 0.172 µM; outline: as §1
[27] = test system: Mus musculus; experiment: Reduction of bruch's membrane rupture in laser-induced choroidoal neovascularization in mouse administered topically at 0.61% w/v after 14 days relative to control; assay type: functional; design: scale not given: the % may be the effect or the level left
Outline: (§2)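 Laser rupture of Bruch's membrane in female C57BL/6J mice aged 4–5 weeks, ketamine-anesthetized; only bubble-forming burns were counted. Eight mice/group got one 10 µL drop of vehicle, 0.61% or 1.83% w/v prodrug t.i.d., 4 h apart, with the fellow eye untreated; a fourth group had no treatment. On day 14, mice were perfused with fluorescein-dextran and CNV area was measured on choroidal flatmounts. Linear mixed model with Dunnett adjustment.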

[28] = test system: Mus musculus; experiment: Reduction of bruch's membrane rupture in laser-induced choroidoal neovascularization in mouse administered topically at 1.83% w/v after 14 days relative to control; assay type: functional; design: scale not given: the % may be the effect or the level left; outline: as §2
[29] = test system: Mus musculus; experiment: Reduction of VEGF-induced retinal leak in BALB/c mouse administered topically at 210 nM q.d; assay type: functional; design: scale not given: the % may be the effect or the level left

Chain of Tyrosine-protein kinase Yes (P07947 whole entry): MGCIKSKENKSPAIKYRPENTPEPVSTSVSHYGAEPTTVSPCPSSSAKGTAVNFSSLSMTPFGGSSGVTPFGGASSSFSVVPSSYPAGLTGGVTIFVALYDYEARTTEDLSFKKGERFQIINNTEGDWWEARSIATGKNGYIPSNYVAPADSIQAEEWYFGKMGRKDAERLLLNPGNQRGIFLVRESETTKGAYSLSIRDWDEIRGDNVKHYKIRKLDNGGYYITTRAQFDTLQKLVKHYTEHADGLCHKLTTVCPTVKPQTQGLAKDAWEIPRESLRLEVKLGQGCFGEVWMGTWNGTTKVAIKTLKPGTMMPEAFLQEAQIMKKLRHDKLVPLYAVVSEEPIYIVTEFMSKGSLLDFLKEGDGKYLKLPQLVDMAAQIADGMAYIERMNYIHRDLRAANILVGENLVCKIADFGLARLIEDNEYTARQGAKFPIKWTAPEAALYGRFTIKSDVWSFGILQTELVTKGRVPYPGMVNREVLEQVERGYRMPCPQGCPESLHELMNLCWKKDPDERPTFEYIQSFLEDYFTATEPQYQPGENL
Chain of Vascular endothelial growth factor receptor 2 (P35968 whole entry): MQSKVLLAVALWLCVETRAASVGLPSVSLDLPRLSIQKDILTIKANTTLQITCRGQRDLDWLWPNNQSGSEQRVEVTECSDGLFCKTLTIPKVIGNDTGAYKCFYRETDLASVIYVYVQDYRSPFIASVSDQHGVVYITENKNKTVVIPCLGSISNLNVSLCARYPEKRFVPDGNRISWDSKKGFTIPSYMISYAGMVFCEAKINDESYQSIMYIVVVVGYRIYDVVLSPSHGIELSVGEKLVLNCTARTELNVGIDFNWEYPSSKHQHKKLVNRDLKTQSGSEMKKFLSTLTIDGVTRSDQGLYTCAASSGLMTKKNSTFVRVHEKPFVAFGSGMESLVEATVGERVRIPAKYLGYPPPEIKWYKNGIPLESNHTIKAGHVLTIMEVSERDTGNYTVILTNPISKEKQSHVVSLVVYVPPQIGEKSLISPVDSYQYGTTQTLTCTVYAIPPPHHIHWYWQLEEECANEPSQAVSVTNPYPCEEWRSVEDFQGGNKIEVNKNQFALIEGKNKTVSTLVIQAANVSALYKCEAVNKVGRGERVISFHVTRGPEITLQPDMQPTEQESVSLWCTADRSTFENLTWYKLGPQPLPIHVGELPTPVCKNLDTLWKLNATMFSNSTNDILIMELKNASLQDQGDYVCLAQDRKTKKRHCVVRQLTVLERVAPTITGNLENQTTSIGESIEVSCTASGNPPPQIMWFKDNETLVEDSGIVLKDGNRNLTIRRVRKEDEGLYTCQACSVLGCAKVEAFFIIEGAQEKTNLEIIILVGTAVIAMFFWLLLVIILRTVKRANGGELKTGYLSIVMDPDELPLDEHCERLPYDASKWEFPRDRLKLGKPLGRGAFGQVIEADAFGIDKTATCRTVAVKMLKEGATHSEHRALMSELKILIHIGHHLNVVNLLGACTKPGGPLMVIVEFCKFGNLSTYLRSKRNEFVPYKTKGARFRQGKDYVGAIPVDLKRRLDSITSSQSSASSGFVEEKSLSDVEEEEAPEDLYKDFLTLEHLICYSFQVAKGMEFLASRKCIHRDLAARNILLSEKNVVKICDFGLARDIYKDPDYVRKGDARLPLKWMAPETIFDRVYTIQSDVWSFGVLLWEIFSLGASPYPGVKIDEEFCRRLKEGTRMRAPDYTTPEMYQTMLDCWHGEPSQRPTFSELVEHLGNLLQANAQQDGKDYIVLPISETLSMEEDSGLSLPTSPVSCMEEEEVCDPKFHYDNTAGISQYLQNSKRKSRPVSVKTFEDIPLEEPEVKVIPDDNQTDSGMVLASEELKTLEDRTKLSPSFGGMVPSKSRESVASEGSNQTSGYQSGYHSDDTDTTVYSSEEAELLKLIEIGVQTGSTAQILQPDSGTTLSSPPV
Chain of Proto-oncogene tyrosine-protein kinase Src (P12931 2-536 limits assumed): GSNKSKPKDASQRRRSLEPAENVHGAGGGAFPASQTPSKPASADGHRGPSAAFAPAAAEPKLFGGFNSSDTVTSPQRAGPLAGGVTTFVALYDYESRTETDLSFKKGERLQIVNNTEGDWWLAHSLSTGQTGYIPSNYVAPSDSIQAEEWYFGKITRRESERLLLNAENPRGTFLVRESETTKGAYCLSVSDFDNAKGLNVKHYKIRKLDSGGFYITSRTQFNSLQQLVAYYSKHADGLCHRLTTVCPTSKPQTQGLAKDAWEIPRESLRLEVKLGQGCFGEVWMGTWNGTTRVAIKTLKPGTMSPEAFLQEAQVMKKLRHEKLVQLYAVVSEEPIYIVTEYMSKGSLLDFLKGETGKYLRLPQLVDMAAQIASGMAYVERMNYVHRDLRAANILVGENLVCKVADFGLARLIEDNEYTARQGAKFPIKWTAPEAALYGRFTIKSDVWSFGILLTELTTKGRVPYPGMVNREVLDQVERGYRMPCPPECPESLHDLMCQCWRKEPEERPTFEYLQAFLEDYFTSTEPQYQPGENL

- remaining at 1 h [1]: > 90%
- Stability [2]: 1.7 ng/mL/h
SMILES: Cc1cc(-c2cc(OC(=O)c3c(Cl)cccc3Cl)ccc2Cl)cc2nnc(Nc3ccc(OCCN4CCCC4)cc3)nc12

- remaining at 1 h [1]: > 90%
SMILES: Cc1cc(-c2cc(OC(=O)c3ccc(CN4CCOCC4)cc3)ccc2Cl)cc2nnc(Nc3ccc(OCCN4CCCC4)cc3)nc12

- IC50 [3]: ≥ 10 µM
- IC50 [4]: ≥ 10 µM
- IC50 [5]: ≥ 2.5 µM
- remaining at 1 h [1]: > 90%
- Stability [2]: 288 ng/mL/h
- Tmax at 0.172 µM [6]: 24 h
- Cmax at 0.172 µM [7]: 5.3 µM
- AUC(0-t) at 24 h, 0.172 µM [8]: 63000 ng·h/mL
- Tmax at 0.172 µM [9]: 24 h
- Cmax at 0.172 µM [10]: 27 µM
- Tmax [11]: 24 h
- Cmax [12]: 29 µM
- AUC [13]: 540000 ng·h/mL
- Tmax [14]: 7 h
- Cmax [15]: 33 µM
- AUC(0-t) at 24 h, 0.172 µM [16]: 430000 ng·h/mL
- Tmax at 0.172 µM [17]: 24 h
- Cmax at 0.172 µM [18]: 3.7 µM
- AUC(0-t) at 24 h, 0.172 µM [19]: 55000 ng·h/mL
- concentration at 24 h [20]: < 1 ng/mL
- Tmax [21]: 24 h
- Cmax [22]: 2.4 µM
- AUC [23]: 35000 ng·h/mL
- AUC [24]: 670000 ng·h/mL
- Tmax [25]: 24 h
- Cmax [26]: 0.005 µM
SMILES: Cc1cc(-c2cc(OC(=O)c3ccccc3)ccc2Cl)cc2nnc(Nc3ccc(OCCN4CCCC4)cc3)nc12 [TG100-801]
- Activity [27]: 46%
- Activity [28]: 35%
- Activity [29]: 100%
